This is an account of results in publication PMC5474308 (Biochimica et biophysica acta, 2015).

Test [1] has as its system PAK2 (pT402) in pancreatic acini. Put plainly: Effect of post-receptor stimulants on T402 PAK2 phosphorylation. Format: cell-based, rat. The conditions noted are these: 1 μM each, 5 min.
For test [2] the test system is unchanged. The test is classed as cell-based, rat.
For test [3] the test system is unchanged. The test is classed as cell-based, rat. The conditions noted are these: for PAK2 inhibition: IPA-3 40 μM, 15 min.
Test [4] concerns ERK1/2 (p42/44) in pancreatic acini. Briefly: Effect of PAK2 inhibition on ERK1/2. Format: cell-based, rat.
Test [5] concerns rat pancreatic acinar cells (amylase release). Briefly: Effect of PAK2 inhibition on amylase release. The test is classed as cell-based. The settings on record: for Amylase secretion (% total), inhibitor with CCK 0.01 nM: 40 μM inhibitor/analogue + CCK 0.01 nM, CCK alone 11.9 ± 2.2; for Amylase secretion (% total), inhibitor with CCK 0.01 nM / Amylase secretion (% total), inhibitor with CCK 0.1 nM / Amylase secretion (% total), inhibitor with bombesin / Amylase secretion (% total), inhibitor without secretagogue / Amylase secretion (% total), no inhibitor: 30 min; for Amylase secretion (% total), inhibitor with CCK 0.1 nM: 40 μM inhibitor/analogue + CCK 0.1 nM, CCK alone 15.7 ± 0.4; for Amylase secretion (% total), inhibitor with bombesin: 40 μM inhibitor/analogue + bombesin 10 nM, bombesin alone 15.2 ± 0.8; for Amylase secretion (% total), inhibitor without secretagogue: 40 μM inhibitor/analogue, no secretagogue; for Amylase secretion (% total), no inhibitor: 5–10 experiments, untreated 3.8 ± 0.3, p<0.05 vs control. In a few lines:
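Secretagogues were CCK (0.01 or 0.1 nM) or bombesin (10 nM). Amylase released over a 30 min incubation was measured with Phadebas reagent and expressed as % of total cellular amylase. Means of 5–10 experiments.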

The subject of test [6] is PAK2 (pT402) in pancreatic acini. Put plainly: PAK2 T402 phosphorylation after stimulation by secretagogues and growth factors. Format: cell-based, rat. The settings on record: for PAK2 activation (abstract, words): rat pancreatic acini; for effect on phosphorylation of (T402) PAK2: VIP 10 nM, secretin 10 nM, endothelin 1 10 nM, 1 min; for T402 PAK2 phosphorylation by growth factors, % of control: EGF 10 nM 5 min, bFGF 100 ng/ml 5 min, PDGF 100 ng/ml 10 min (p<0.05), insulin 1 μM 10 min (p=0.08), 5 independent experiments; for effect of growth factors on PAK2 threonine 402 phosphorylation: IGF-1 100 nM 10 min, HGF 1 nM 10 min, insulin 1 μM 10 min.

Test [7] shares this test system. Put plainly: Time course of CCK and EGF stimulation of PAK2 T402 phosphorylation. The conditions noted are these: for T402 PAK2 phosphorylation at 1 minute: 1 min; for T402 PAK2 phosphorylation at 1 minute / duration of increase in phospho-T402 PAK2 / time of maximum T402 PAK2 phosphorylation: CCK 100 nM or EGF 10 nM. The test is classed as cell-based, rat.
The test system is the same in test [8]. Put plainly: Dose-response effect of CCK and CCK-JMV on T402 PAK2 phosphorylation. The test is classed as cell-based, rat. The conditions noted are these: 3 min. Summed up:
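Rat pancreatic acini were dispersed by collagenase and pre-incubated 2 h at 37 °C in HEPES-buffered (pH 7.45) standard incubation solution. They were then exposed for 3 min to graded concentrations of CCK or the test peptide, and lysed. Read-out was pT402 PAK2 western blot with total PAK2 as loading control, by chemiluminescence densitometry. Values are % of 100 nM CCK response; n=5; EC50 by curve fitting.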

The test system of test [9] is CCK1 / CCK2 receptors in pancreatic acini (pT402 PAK2). Format: cell-based, rat. The settings on record: gastrin (CCKB agonist) 10 nM, A71378 (CCKA receptor agonist) 30 nM, 1 min.

Like-named read-outs stand apart in the source and are kept apart here. Ends that are not written are not given here.

`CNc1ccc2oc(C[C@H]3O[C@@]4(CC[C@H]3C)O[C@H]([C@H](C)C(=O)c3ccc[nH]3)[C@H](C)C[C@H]4C)nc2c1C(=O)O` [A23187]: the “effect on PAK2 phosphorylation” value in test [1] was “have no effect on PAK2”.

On to `CN(C)CCCn1cc(C2=C(c3c[nH]c4ccccc34)C(=O)NC2=O)c2ccccc21` [GFX], for which the “TPA-induced pT402 PAK2 phosphorylation after pretreatment” value in [2] (pretreatment GF109203X 5 μM 1 h, then TPA 1 μM 5 min, TPA alone 319±45) is listed as 100±26 % of control.

Take `Oc1ccc2ccccc2c1SSc1c(O)ccc2ccccc12` [IPA-3, 1,1′-Dithiodi-2-naphthtol]: the PAK2 inhibition in test [3] was 70%. Moreover, in test [3] (listed as IPA3), the PAK2 inhibition result is on record as “approximately 70%”. The “basal pT402 PAK2 phosphorylation with inhibitor” value in test [3] (PP2 10 μM 1 h or IPA-3 40 μM 15 min, no stimulant) is given as 32±6 % of control. The “effect on CCK-activation of PAK2 (abstract, words)” value in [3] (rat pancreatic acini) is recorded as “partially inhibited”. The “CCK induced phosphorylation of p42/44 with inhibitor” value in test [4] (IPA-3 40 μM, then CCK 0.3 nM, p<0.05) was 64±4 % of CCK 0.3 nM alone. In addition, in test [4] (rat pancreatic acini), the “effect on CCK-induced ERK1/2 activation (abstract, words)” value is reported as “reduced”. In addition, in [5] (40 μM IPA3, bombesin 10 nM), the “reduction of bombesin-induced increase in amylase release” value is given as 55 % of the maximal bombesin-induced stimulation. In addition, the “reduction of CCK-induced increase in amylase release” value in test [5] (40 μM IPA3, both concentrations of CCK (0.01, 0.1 nM)) is 63 % of maximal CCK stimulation. Moreover, in test [5], the “Amylase secretion (% total), inhibitor with CCK 0.01 nM” value is 7.5 ± 1.3ˆ % total; the “Amylase secretion (% total), inhibitor with CCK 0.1 nM” value is 9.6 ± 0.6ˆ % total; the “Amylase secretion (% total), inhibitor with bombesin” value is listed as 10.3± 0.9ˆ % total; the “Amylase secretion (% total), inhibitor without secretagogue” value was determined as 5.2 ± 0.5 % total. For the same molecule, the “effect on amylase release induced by CCK or bombesin (abstract, words)” value in test [5] (rat pancreatic acini) was “reduced”.

On to `Oc1ccc2cc(SSc3ccc4cc(O)ccc4c3)ccc2c1` [Pir 3,5, 6,6′-Dithiodi-2-naphthtol], for which, in test [5], the “Amylase secretion (% total), inhibitor with CCK 0.01 nM” value is reported as 12.6 ± 0.8 % total; the “Amylase secretion (% total), inhibitor with CCK 0.1 nM” value is on record as 14.7± 1.0 % total; the “Amylase secretion (% total), inhibitor with bombesin” value is recorded as 14.4 ± 1.2 % total; the “Amylase secretion (% total), inhibitor without secretagogue” value came out at 4.3 ± 0.9 % total. Also, the “effect on stimulated enzyme secretion” value in [5] (Pir3,5 40 μM, CCK or bombesin) is listed as “had no effect on stimulated enzyme secretion”.

With `CCCCCCCCCCCCCC(=O)O[C@@H]1[C@@H](C)[C@@]2(O)[C@@H](C=C(CO)C[C@]3(O)C(=O)C(C)=C[C@@H]23)[C@@H]2C(C)(C)[C@]12OC(C)=O` [TPA, 12-O-tetradecanoylphorbol-13-acetate], the “PAK2 activation (abstract, words)” value in [6] was “activated”.

With `C[N+](C)(C)CCOC(N)=O` [carbachol], the “PAK2 activation (abstract, words)” value in [6] was “activated”.

“COOH-terminal octapeptide of cholecystokinin [CCK]”: in [7] (mean ± S.E. of 5 experiments), the “T402 PAK2 phosphorylation at 1 minute” value was 275±17 % of control. In test [7] (3 min, CCK 100 nM, mean ± S.E. of 5 experiments, p<0.05), the “T402 PAK2 phosphorylation at 3 min” value is recorded as 298±26 % of control. For the same molecule, the “duration of increase in phospho-T402 PAK2” value in test [7] is “over 15 min”. In addition, the “time of maximum T402 PAK2 phosphorylation” value in [7] is 3 min. Besides, the “subsequent partial decrease of PAK2 activation after rapid increase” value in [7] (CCK 100 nM, sustained over time) turned out to be 40%. Moreover, in [6], the “PAK2 activation (abstract, words)” value is listed as “activated”. The “maximal stimulation of T402 PAK2 phosphorylation” value in test [8] (100 nM CCK) is reported as 452±70 % of control. Besides, the “concentration at which increase in T402 PAK2 phosphorylation is detectable” value in [8] turned out to be 10 pM. For the same molecule, the “concentration of maximal stimulation of T402 PAK2 phosphorylation” value in [8] was 100 nM. The “PKC-independent activation of PAK2 that was also PLC-independent” value in [2] (CCK1 receptor stimulation) was 40%. The “increase in amylase release” value is listed as 313±57% in test [5] (0.01 nM CCK) and 413±11% in test [5] (0.1 nM CCK). The “Amylase secretion (% total), no inhibitor” value was determined as 11.9 ± 2.2 % total in test [5] (CCK 0.01 nM) and 15.7 ± 0.4 % total in test [5] (CCK 0.1 nM).

As for “Endothelin-1: interacts with ET-1 and ET-3 receptors in the pancreatic acinar cell (CSCSSLMDKECVYFCHLDIIW; ends and bridges not checked; cysteine pairing not given here; UniProt P05305 53-73, looked up)”, the “effect on phosphorylation of (T402) PAK2” value in test [6] is on record as “did not produce any effect upon T402 PAK2 phosphorylation”.

Take Epidermal growth factor [EGF]: in test [7] (mean ± S.E. of 5 experiments), the “T402 PAK2 phosphorylation at 1 minute” value is 300±30 % of control. Further, in [7], the “duration of increase in phospho-T402 PAK2” value is given as at most 3 min and the “time of maximum T402 PAK2 phosphorylation” value was 1 min. Also, in [6], the “T402 PAK2 phosphorylation by growth factors, % of control” value is 195±28 of control and the “PAK2 activation (abstract, words)” value is given as “activated”.

On to Insulin: pancreatic growth factor, for which, in test [6], the “T402 PAK2 phosphorylation by growth factors, % of control” value was 210±44 of control and the “effect of growth factors on PAK2 threonine 402 phosphorylation” value (“effect of growth factors” for short) is “did not quite reach statistical significance”.

As for basic fibroblast growth factor [bFGF], in test [6], the “T402 PAK2 phosphorylation by growth factors, % of control” value is recorded as 228±37 of control and the “PAK2 activation (abstract, words)” value was “activated”.

“bombesin: pancreatic secretagogue that activates phospholipase C”: the “PAK2 activation (abstract, words)” value in [6] is recorded as “activated”. The “Amylase secretion (% total), no inhibitor” value in [5] (bombesin 10 nM) was found to be 15.2 ± 0.8 % total.

On to gastrin, for which the “effect of selective receptor agonist on pT402 PAK2 phosphorylation” value in test [9] is on record as “did not produce any increase in pT402 PAK2 phosphorylation”.

As for hepatocyte growth factor [HGF], in test [6], the “effect of growth factors” value was “had no effect”.

For insulin-like growth factor 1 [IGF-1], in test [6], the “effect of growth factors” value is “had no effect”.

For platelet-derived growth factor [PDGF], in test [6], the “T402 PAK2 phosphorylation by growth factors, % of control” value is reported as 240±44 of control and the “PAK2 activation (abstract, words)” value is recorded as “activated”.

Regarding “secretin: gastrointestinal hormone activating adenylate cyclase”, the “effect on phosphorylation of (T402) PAK2” value in test [6] is on record as “did not increase phosphorylation of (T402) PAK2”.

Turning to “vasoactive intestinal peptide (HSDAVFTDNYTRLRKQMAVKKYLNSILN; ends and bridges not checked; UniProt P01282 125-152, looked up) [VIP]”, in [6], the “effect on phosphorylation of (T402) PAK2” value is on record as “did not increase phosphorylation of (T402) PAK2”.
